Columns and labels:
Assay type in all cases: functional
Acinetobacter pittii [1] = experiment: Antibacterial activity against Acinetobacter genomosp. 3 isolate 103 by Etest method in presence of efflux pump inhibitor CCCP
Acinetobacter pittii [2] = experiment: Antibacterial activity against Acinetobacter genomosp. 3 isolate 90 by Etest method in presence of cloxacillin and efflux pump inhibitor PAN
Acinetobacter pittii [3] = experiment: Antibacterial activity against Acinetobacter genomosp. 3 isolate 243 by Etest method in presence of efflux pump inhibitor CCCP
Acinetobacter pittii [4] = experiment: Antibacterial activity against Acinetobacter genomosp. 3 isolate 67 by Etest method in presence of cloxacillin
Method in brief: (§1)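 MICs for AG3 clinical isolates were read by Etest following the manufacturer's instructions. Isolates were stored at –80°C in 10% Brucella glycerol broth before testing.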

Escherichia coli [5] = experiment: Antibacterial activity against Escherichia coli DH5alpha carrying ampC gene of Acinetobacter genomosp. 3 isolate 65 by Etest method
Method in brief: (§2)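 E. coli DH5α expressing the AG3 isolate ampC gene, PCR-amplified (high-fidelity system, 28 cycles) and cloned into BamHI/HindIII sites of pBGS18 (kanamycin marker) under the CTX-M-14 β-lactamase promoter. Grown at 37°C in LB, with kanamycin 50 µg/ml when needed. β-Lactam MICs determined by Etest per the manufacturer's instructions.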

Acinetobacter pittii [6] = experiment: Antibacterial activity against Acinetobacter genomosp. 3 isolate 20 by Etest method in efflux pump inhibitor CCCP
Acinetobacter pittii [7] = experiment: Antibacterial activity against Acinetobacter genomosp. 3 isolate 103 by Etest method in presence of efflux pump inhibitor PAN
Acinetobacter pittii [8] = experiment: Antibacterial activity against Acinetobacter genomosp. 3 isolate 52 by Etest method in presence of cloxacillin; method in brief: as §1
Acinetobacter pittii [9] = experiment: Antibacterial activity against Acinetobacter genomosp. 3 isolate 65 by Etest method in presence of efflux pump inhibitor CCCP
Acinetobacter pittii [10] = experiment: Antibacterial activity against Acinetobacter genomosp. 3 isolate 56 by Etest method; method in brief: as §1
Acinetobacter pittii [11] = experiment: Antibacterial activity against Acinetobacter genomosp. 3 isolate 60 by Etest method in presence of cloxacillin and efflux pump inhibitor CCCP
Acinetobacter pittii [12] = experiment: Antibacterial activity against Acinetobacter genomosp. 3 isolate 90 by Etest method in presence of cloxacillin; method in brief: as §1
Acinetobacter pittii [13] = experiment: Antibacterial activity against Acinetobacter genomosp. 3 isolate 69 by Etest method in presence of cloxacillin; method in brief: as §1
Acinetobacter pittii [14] = experiment: Antibacterial activity against Acinetobacter genomosp. 3 isolate 90 by Etest method in presence of cloxacillin and efflux pump inhibitor CCCP
Acinetobacter pittii [15] = experiment: Antibacterial activity against Acinetobacter genomosp. 3 isolate 69 by Etest method in presence of efflux pump inhibitor CCCP
Acinetobacter pittii [16] = experiment: Antibacterial activity against Acinetobacter genomosp. 3 isolate 20 by Etest method in presence of efflux pump inhibitor PAN
Acinetobacter pittii [17] = experiment: Antibacterial activity against Acinetobacter genomosp. 3 isolate 14 by Etest method; method in brief: as §1
Acinetobacter pittii [18] = experiment: Antibacterial activity against Acinetobacter genomosp. 3 isolate 20 by Etest method; method in brief: as §1
Acinetobacter pittii [19] = experiment: Antibacterial activity against Acinetobacter genomosp. 3 isolate 60 by Etest method in presence of cloxacillin and efflux pump inhibitor PAN
Acinetobacter pittii [20] = experiment: Antibacterial activity against Acinetobacter genomosp. 3 isolate 195 by Etest method in presence of cloxacillin and efflux pump inhibitor CCCP
Acinetobacter pittii [21] = experiment: Antibacterial activity against Acinetobacter genomosp. 3 isolate 65 by Etest method in presence of cloxacillin and efflux pump inhibitor PAN
Acinetobacter pittii [22] = experiment: Antibacterial activity against Acinetobacter genomosp. 3 isolate 90 by Etest method in presence of efflux pump inhibitor PAN
Acinetobacter pittii [23] = experiment: Antibacterial activity against Acinetobacter genomosp. 3 isolate 109 by Etest method in presence of cloxacillin and efflux pump inhibitor PAN
Acinetobacter pittii [24] = experiment: Antibacterial activity against Acinetobacter genomosp. 3 isolate 21 by Etest method in presence of efflux pump inhibitor CCCP
Acinetobacter pittii [25] = experiment: Antibacterial activity against Acinetobacter genomosp. 3 isolate 60 by Etest method in presence of efflux pump inhibitor CCCP
Acinetobacter pittii [26] = experiment: Antibacterial activity against Acinetobacter genomosp. 3 isolate 67 by Etest method in presence of efflux pump inhibitor PAN
Acinetobacter pittii [27] = experiment: Antibacterial activity against Acinetobacter genomosp. 3 isolate 60 by Etest method in presence of cloxacillin; method in brief: as §1
Escherichia coli [28] = experiment: Antibacterial activity against Escherichia coli DH5alpha carrying ampC gene of Acinetobacter genomosp. 3 isolate 14 by Etest method; method in brief: as §2
Acinetobacter pittii [29] = experiment: Antibacterial activity against Acinetobacter genomosp. 3 isolate 69 by Etest method in presence of cloxacillin and efflux pump inhibitor CCCP
Acinetobacter pittii [30] = experiment: Antibacterial activity against Acinetobacter genomosp. 3 isolate 14 by Etest method in presence of efflux pump inhibitor PAN
Acinetobacter pittii [31] = experiment: Antibacterial activity against Acinetobacter genomosp. 3 isolate 56 by Etest method in presence of efflux pump inhibitor CCCP
Acinetobacter pittii [32] = experiment: Antibacterial activity against Acinetobacter genomosp. 3 isolate 65 by Etest method in presence of cloxacillin; method in brief: as §1
Acinetobacter pittii [33] = experiment: Antibacterial activity against Acinetobacter genomosp. 3 isolate 65 by Etest method in presence of efflux pump inhibitor PAN
Acinetobacter pittii [34] = experiment: Antibacterial activity against Acinetobacter genomosp. 3 isolate 195 by Etest method in presence of cloxacillin; method in brief: as §1
Acinetobacter pittii [35] = experiment: Antibacterial activity against Acinetobacter genomosp. 3 isolate 103 by Etest method in presence of cloxacillin and efflux pump inhibitor PAN
Acinetobacter pittii [36] = experiment: Antibacterial activity against Acinetobacter genomosp. 3 isolate 52 by Etest method; method in brief: as §1
Acinetobacter pittii [37] = experiment: Antibacterial activity against Acinetobacter genomosp. 3 isolate 128 by Etest method in presence of cloxacillin and efflux pump inhibitor PAN
Acinetobacter pittii [38] = experiment: Antibacterial activity against Acinetobacter genomosp. 3 isolate 65 by Etest method; method in brief: as §1
Escherichia coli [39] = experiment: Antibacterial activity against Escherichia coli DH5alpha carrying ampC gene of Acinetobacter genomosp. 3 isolate 195 by Etest method; method in brief: as §2
Acinetobacter pittii [40] = experiment: Antibacterial activity against Acinetobacter genomosp. 3 isolate 56 by Etest method in presence of efflux pump inhibitor PAN
Acinetobacter pittii [41] = experiment: Antibacterial activity against Acinetobacter genomosp. 3 isolate 20 by Etest method in presence of cloxacillin and efflux pump inhibitor CCCP
Acinetobacter pittii [42] = experiment: Antibacterial activity against Acinetobacter genomosp. 3 isolate 21 by Etest method in presence of cloxacillin and efflux pump inhibitor PAN
Acinetobacter pittii [43] = experiment: Antibacterial activity against Acinetobacter genomosp. 3 isolate 69 by Etest method; method in brief: as §1
Acinetobacter pittii [44] = experiment: Antibacterial activity against Acinetobacter genomosp. 3 isolate 21 by Etest method; method in brief: as §1
Acinetobacter pittii [45] = experiment: Antibacterial activity against Acinetobacter genomosp. 3 isolate 195 by Etest method in presence of efflux pump inhibitor CCCP
Acinetobacter pittii [46] = experiment: Antibacterial activity against Acinetobacter genomosp. 3 isolate 195 by Etest method; method in brief: as §1
Acinetobacter pittii [47] = experiment: Antibacterial activity against Acinetobacter genomosp. 3 isolate 128 by Etest method in presence of efflux pump inhibitor CCCP
Acinetobacter pittii [48] = experiment: Antibacterial activity against Acinetobacter genomosp. 3 isolate 103 by Etest method in presence of cloxacillin; method in brief: as §1
Acinetobacter pittii [49] = experiment: Antibacterial activity against Acinetobacter genomosp. 3 isolate 56 by Etest method in presence of cloxacillin; method in brief: as §1
Acinetobacter pittii [50] = experiment: Antibacterial activity against Acinetobacter genomosp. 3 isolate 128 by Etest method in presence of cloxacillin and efflux pump inhibitor CCCP

Measured: MIC

C[C@@H](O)[C@H]1C(=O)N2C(C(=O)O)=C(S[C@@H]3CN[C@H](C(=O)N(C)C)C3)[C@H](C)[C@H]12 [MEROPENEM]
0.032 µg/mL: Escherichia coli [39]
0.19 µg/mL: Acinetobacter pittii [8] | Acinetobacter pittii [13] | Acinetobacter pittii [29] | Acinetobacter pittii [32] | Acinetobacter pittii [37] | Acinetobacter pittii [47]
0.75 µg/mL: Acinetobacter pittii [7] | Acinetobacter pittii [19] | Acinetobacter pittii [27] | Acinetobacter pittii [35]
0.023 µg/mL: Escherichia coli [5] | Escherichia coli [28]
1.5 µg/mL: Acinetobacter pittii [41] | Acinetobacter pittii [48]
6 µg/mL: Acinetobacter pittii [18]
0.5 µg/mL: Acinetobacter pittii [17] | Acinetobacter pittii [24] | Acinetobacter pittii [25] | Acinetobacter pittii [36] | Acinetobacter pittii [38] | Acinetobacter pittii [45]
3 µg/mL: Acinetobacter pittii [16]
0.38 µg/mL: Acinetobacter pittii [10] | Acinetobacter pittii [14] | Acinetobacter pittii [20] | Acinetobacter pittii [21] | Acinetobacter pittii [22] | Acinetobacter pittii [23] | Acinetobacter pittii [49]
4 µg/mL: Acinetobacter pittii [6]
1 µg/mL: Acinetobacter pittii [1] | Acinetobacter pittii [12] | Acinetobacter pittii [34] | Acinetobacter pittii [44] | Acinetobacter pittii [46]
0.094 µg/mL: Acinetobacter pittii [40] | Acinetobacter pittii [50]
0.64 µg/mL: Acinetobacter pittii [42]
0.25 µg/mL: all other assays above

CC(=O)OCC1=C(C(=O)O)N2C(=O)[C@@H](NC(=O)Cc3cccs3)[C@H]2SC1 [CEPHALOTHIN]
28 µg/mL: Acinetobacter pittii [11]
192 µg/mL: Escherichia coli [5] | Acinetobacter pittii [12] | Acinetobacter pittii [35] | Acinetobacter pittii [42] | Acinetobacter pittii [48]
64 µg/mL: Acinetobacter pittii [2]
24 µg/mL: Acinetobacter pittii [14] | Acinetobacter pittii [29] | Acinetobacter pittii [41]
48 µg/mL: Acinetobacter pittii [37]
96 µg/mL: Acinetobacter pittii [20] | Acinetobacter pittii [31]
128 µg/mL: Acinetobacter pittii [4] | Acinetobacter pittii [9] | Acinetobacter pittii [21] | Acinetobacter pittii [23] | Acinetobacter pittii [32]
32 µg/mL: Acinetobacter pittii [50]
> 256 µg/mL: all other assays above
